Reference: ChEMBL document CHEMBL4513216, “Probing the Open Global Health Chemical Diversity Library for Multistage-Active Starting Points for Next-Generation Antimalarials” (ACS Infect Dis, 2020)

Assay: Toxicity liver stage against HepG2, at 10uM
Format: cell-based
Design: test concentration 10 uM, cell line HepG2-A16-CD81EGFP
Conditions: human, HepG2-A16-CD81EGFP cells; read-out: INHIBITION
Method in brief: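 Uninfected HepG2-A16-CD81EGFP cells, 3 × 10^3 per well, 1536-well, plated on prespotted compound at 10 μM final, parasite-free screening media added to match infected plates; puromycin 10 μM positive, DMSO 0.5% negative; run in parallel with 48 h PbLuc assay at 37 °C, 5% CO2; viability by CellTiter-Glo luminescence, normalized to controls.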

SMILES	cytotoxicity at 10 µM
COc1ccccc1OCCNc1snc(Cl)c1C#N	20.5%
Cn1cncc1-c1nnc([C@H]2CCN(Cc3ncc[nH]3)C2)o1	1.62%
CC(C)(C)C(=O)N1C[C@@H](F)[C@@H](OCc2nc3ccccc3o2)C1	3.33%
CC(=O)N1N=C(COc2ccc(Cl)cc2)OC1c1ccccc1 (stereo not given)	9.87%
CCCNc1ccc(C(=O)NCCc2cccc(Cl)c2)cn1	1.17%
CCCc1nc2c(c(C)c(C)n2Cc2ccccn2)c(N)c1CC	23.3%
O=C(Cc1cc(-c2ccc3c(c2)OCCO3)on1)NCc1ccccn1	26.4%
CN1CC[C@H]2[C@H](C[C@@H](Cn3cncn3)N2c2nccs2)C1	-144%
Cc1cccc(S(=O)(=O)N2CCCc3c(c(=O)n(C)n3C)C2)c1	-2.08%
CS(=O)(=O)N1CC(c2ncn3ccccc23)C1	5.6%
c1cnc(N2CCC3(COCc4cnc(N5CCOCC5)nc43)C2)nc1 (stereo not given)	-1.72%
COc1ccc(N2CCN(CC(O)c3cc(C)ccc3C)CC2)cc1 (stereo not given)	7.25%
COc1ccc(OC)c(C2SCC(=O)Nc3n[nH]cc32)c1 (stereo not given)	12.8%
Nc1ncccc1C(=O)NCc1cccc(Cl)c1	20.5%
Nc1ncc(-c2ccc(C(F)(F)F)cc2)c(C2CCCNC2)n1 (stereo not given)	27.1%
CCC1c2ccsc2CCN1Cc1cc2c(cc1OC)OCCO2 (stereo not given)	29.4%
COc1ccc(CNC(Cc2ccsc2)c2ccc(C)cn2)c(OC)c1 (stereo not given)	6.36%
C=C(C)C(=O)N1CCC(C(=O)c2cc(C)cnc2N)CC1	-2.88%
Cc1ccc(F)cc1C(=O)N1CCOCC12CCCC2	-8.68%
N#Cc1ccccc1OCCN1CCC(C(=O)N2CCOCC2)CC1	-47.2%
CC1CCCCN1C(=O)Cn1cnc(C#N)n1 (stereo not given)	-18.8%
O=C(c1cccnc1O)N1CCOC(c2ccc(Cl)cc2)C1 (stereo not given)	2.6%

SMILES	cytotoxicity at 10 µM
c1ccc2oc(N3CCn4c(nnc4C4CC4)C3)nc2c1	7.41%
CC(CNC(=O)CCCn1cncn1)N1CCc2ccccc2C1 (stereo not given)	-130%
CCCS(=O)(=O)N1CCC(c2ccc(OC)cc2)CC1	2.02%
Cc1cnn(CC2CCN(CC(O)Cn3cccn3)CC2)c1 (stereo not given)	-1.66%
CCOc1ccc(C(=O)NCc2ccnc(N3CCCC3)c2)cn1	6.62%
CN(C)C(=O)N1CCC(C(=O)NCCNc2ncccc2C#N)CC1	18.3%
Cc1ccc(NC(=O)CN(C)C(=O)c2ccc(-n3cccc3)nc2)nc1	12.4%
CCN(CCS(=O)(=O)c1ccc(Cl)cc1)Cc1ccc(OC)c(OC)c1	31.7%
CCc1nc2c(s1)C(N(C)C(=O)c1csnn1)CCC2 (stereo not given)	-3.71%
N#CCCN(Cc1ccco1)C(=O)c1ccc(OCC2CC2)cc1	-5.87%
Cc1cccc(-c2ccc(C(=O)NCCN3CCOCC3)c(=O)[nH]2)c1	-5.88%
CN(C(=O)CN1CCCC1Cc1ccccc1)c1ccccc1 (stereo not given)	17.8%
c1cc(CNCc2ccnc(N3CCCCC3)c2)c2c(c1)OCCCO2	21.4%
OC(CN(Cc1ccccc1)Cc1ccon1)c1cccs1 (stereo not given)	-0.359%
CC(C)c1noc(CN2CCC(c3nc4cc(Cl)ccc4o3)CC2)n1	1.81%
O=C(CSc1ccc2c(c1)OCCO2)NS(=O)(=O)c1ccccc1F	1.98%
Cc1cnn(CC2CCCN2Cc2coc(-c3ccc(F)cc3)n2)c1 (stereo not given)	-0.953%
Cc1ccc(C)c(S(=O)(=O)NC(=O)c2cccc3c2OCCO3)c1	-4.77%
Cc1cc(Cl)ccc1S(=O)(=O)NCC(C)N1CCN(C)CC1 (stereo not given)	8.35%
CC(C)Cc1noc(CN2CCCN(C(=O)c3cccc(Cl)c3)CC2)n1	-2.34%
Cc1cc(N2CCC(N(C)C(=O)c3sccc3C)CC2)nc(C)n1	25.9%
c1cncc(CNc2cccc(OCCN3CCCCC3)c2)c1	-0.589%

SMILES	cytotoxicity at 10 µM
O=C(NC1CCN(c2cc(-n3ccnc3)ncn2)CC1)c1ccncc1	5.94%
CC(Nc1cnn(C)c(=O)c1Cl)c1ccc(F)c(F)c1 (stereo not given)	31.3%
Cc1nc(O)ccc1C(=O)N1CCCC1c1nc(-c2ccccc2)n[nH]1 (stereo not given)	0.636%
COC(=O)c1cccc(C(=O)N2CCN(C(=O)N(C)C)CC2(C)C)c1	11.9%
CC(NCc1ccsc1)c1ccc(OCc2nccn2C)cc1 (stereo not given)	-6.37%
Cc1cnn(CCCNC(=O)NC(C)C(=O)Nc2ccccc2)c1 (stereo not given)	7.04%
Cc1cc(F)ccc1N1CCCC(NC(=O)CCCn2ccnc2)C1 (stereo not given)	3.45%
CN(Cc1cccc(OC(F)(F)F)c1)C(=O)c1cnsn1	0.963%
Cc1nsc(N2CCN(C(=O)Nc3cccc(F)c3)CC2)n1	-18.3%
CN1CCCc2cc(NC(=O)N3CCOC(C(N)=O)C3)ccc21 (stereo not given)	0.602%
CCC(=O)N1CCc2onc(CNS(C)(=O)=O)c2C1	-96.5%
O=C(c1ccccc1F)N1CC[C@@H]2CN(c3ncccn3)CCO[C@@H]2C1	-78.1%
CC(=O)N1Cc2nc(C(=O)NCCc3cccnc3)oc2C1	-81.8%
Cc1ccc(CN2CCC3(CC(=O)N(c4ccc5c(c4)OCO5)C3)C2)o1 (stereo not given)	-70.2%
Cc1cnc(N2CCC(c3ccncc3)CC2)nc1-c1ccnn1C	28.7%
Cc1ccccc1CC1(CO)CCCN(c2ncncc2C(C)C)C1 (stereo not given)	-22.2%
O=C(NCC1CCCN(Cc2cccc3nonc23)C1)c1ccc[nH]1 (stereo not given)	-42.2%
CNc1nc(N2CCN(CC=C(C)C)C(CCO)C2)nc2c1CCC2 (stereo not given)	-0.6%
COc1ccc2cc(C3CN(C(=O)COC(C)C)CCO3)ccc2c1 (stereo not given)	7.29%
CCn1cc(CN2CCCC(c3[nH]ncc3-c3ccc(C)cc3)C2)cn1 (stereo not given)	-1.67%
O=C1N(CC2CCCCC2)CCCC1(O)CN1CCc2[nH]ncc2C1 (stereo not given)	-5.84%
O=C(CCC1CCN(Cc2ccncc2)CC1)Nc1ccccc1Cl	-3.9%

SMILES	cytotoxicity at 10 µM
CC(=O)c1ccc(C(=O)NCc2cccnc2N2CCCC(O)C2)s1 (stereo not given)	-0.147%
O=C(Cc1ccccc1)C1CCCN(Cc2cncn2C2CCCC2)C1 (stereo not given)	-1.11%
CN(Cc1ccc(C2CC(=O)Nc3cc4[nH]ncc4cc32)o1)S(C)(=O)=O (stereo not given)	34.1%
FC(F)(F)CCc1ccnc(NCc2csc(N3CCOCC3)n2)n1	-4.13%
O=S(=O)(N[C@H]1CC[C@H]1NC1Cc2ccccc2C1)c1cccnc1	1.24%
NC(=O)CCC1CCCN(Cc2cnc(N3CCCCC3)nc2)C1 (stereo not given)	-11.1%
CC(C)Cc1cc(CNC(=O)c2ccccc2C2CCNC2)no1 (stereo not given)	-45.5%
CN1CCN(Cc2cnn(-c3ccc(F)cc3)c2)[C@H]2CS(=O)(=O)C[C@H]21	12.8%
CSCCC1c2nc[nH]c2CCN1Cc1ccccc1C(F)(F)F (stereo not given)	1.09%
CCn1cc(CN2CCCC(COc3ccccc3F)C2)cn1 (stereo not given)	-47.7%
Cc1cnc(C)c(N2CCCC(CO)(Cc3ccccc3C)C2)n1 (stereo not given)	-17.2%
CCN(CC)S(=O)(=O)N1CCCC(c2nccn2Cc2ccncc2)C1 (stereo not given)	9.2%
CC(C)N1CCC2(CCCN(Cc3ccc(F)cc3)C2=O)C1 (stereo not given)	-28.7%
O=C(CC1COCCN1S(=O)(=O)c1ccccc1)NCc1ccccn1 (stereo not given)	4.48%
Cc1n[nH]c(CN2CCN(c3ncnc4scc(C)c34)CC2)c1Cl	58.4%
Fc1ccccc1CN1CCCN(c2ccc3cc[nH]c3n2)CC1	-15.2%
COc1ccc(C(C)NC(=O)C2CCN(S(C)(=O)=O)CC2)cc1C (stereo not given)	-7.5%
O=C(NCc1nc(NC2CCCC2)c2cc(Cl)ccc2n1)c1cncs1	4.15%
CN(Cc1nc2ccsc2c(=O)[nH]1)C[C@@H]1CCCN2CCCC[C@H]12	-7.33%
COc1ccc(N(c2ccc(OC)cc2)c2ccc(C(=O)O)s2)cc1	18.5%
COC(=O)c1ccc(CNCc2cn(C)nc2C)cc1	-8.55%
Cc1cc(-c2cnc(N3CCN(C)CC3)nc2-c2ccc(C)s2)on1	-3.68%

SMILES	cytotoxicity at 10 µM
Cc1csc(C2CCCCN2C(=O)c2cc(C(C)C)[nH]n2)n1 (stereo not given)	-1.59%
Cn1nccc1C1CCN(CC(=O)NCC2CC2)CC1	-9.38%
CCNc1cc2c(nn1)CCN(C(=O)c1cc3cc(C)ccc3o1)C2	-18.7%
Cc1ccc(-c2nc(CCNC(=O)NC3CCC(O)CC3)co2)cc1 (stereo not given)	-2.3%
CCn1c(C)cc(C(=O)N2CCc3nnc(N)cc3C2)c1C	-12.2%
O=C(CCCc1cccs1)N1CCC(N2CCNC2=O)CC1	2.83%
O=C(Cc1ccc2c(c1)CCCC2)NCCc1ccccn1	1.9%
CC(C)N(Cc1ccc(C(=O)O)o1)C(C)C	-1.2%
Cc1ncc(CN(Cc2ccccn2)Cc2ccccc2Cl)n1C	-1.45%
Cc1cc(C[C@@H]2CCC[C@H]2NCc2ccccc2C(F)(F)F)on1	2.8%
Cc1cccc(CN2CCC3(CC2)CN(c2cnn(C)c2)C(=O)CO3)n1	3.94%
N#Cc1ccc(N2CCC3(CCC(=O)N3CCN3CCCC3)CC2)nc1	-114%
COc1ncccc1CN1CCC2(CC1)COCCN2C	16.6%
Cc1ccccc1C(=O)N1C[C@@H]2CCN(c3cccnc3)C[C@@H]2C1	-76.3%
COc1cc(N2CCC3(CC2)CCN(c2cccnc2)C3=O)ncn1	-116%
O=C1[C@@H]2CCN(Cc3ccoc3)C[C@@H]2OCCN1Cc1cccc(F)c1	-98.2%
Cn1cc(N2C[C@@H]3CN(CC4CCOCC4)C[C@@H]3C2=O)cn1	11.1%
Cc1noc(C)c1CN1CCc2ncnc(-c3ccoc3)c2CC1	-92%
CCN(C)C1COC2(CCN(C(=O)c3ccc(Cl)cc3)CC2)C1 (stereo not given)	-2.57%
CC(=O)NCC(=O)N1CCn2cc(CN3CCCCC3)nc2C1	-3.34%
CC(=O)NCc1nn(C)c2c1CN(Cc1ccsc1)C2	-144%
CCOCCN1CCN(C=C2NN=C(c3occc3C)O2)CC1	-50.4%
